Measurements reported in ChEMBL document CHEMBL2169883, “Design, synthesis, and structure-activity relationship of N-arylnaphthylamine derivatives as amyloid aggregation inhibitors” (J Med Chem, 2012).

tested on: Mus musculus; assay: Toxicity in mouse assessed as incidence of discomfort at 25 mg/kg, sc; type: organism-based; design: dose 25 mg/kg, route subcutaneous; conditions: in vivo

SMILES	Activity
COc1ccc(Nc2ccc(OC)c3ccccc23)cc1	Non-toxic

tested on: not listed separately; assay: Ratio of drug level from brain to plasma in rat administered via intranasal route; type: ADME; conditions: inhaled or intranasal, read-out: BPR

SMILES	Kp
CCN(C)C(=O)Oc1cccc([C@H](C)N(C)C)c1 [RIVASTIGMINE]	3

tested on: not listed separately; assay: in vivo; conditions: rat, brain/plasma, po, 16 mg/kg

Kp	SMILES
5	Cl.Nc1c2c(nc3ccccc13)CCCC2.O

tested on: Mus musculus; assay: Toxicity in mouse assessed as incidence of side effect at 25 mg/kg, sc; type: organism-based; design: dose 25 mg/kg, route subcutaneous; conditions: in vivo

SMILES	Activity
COc1ccc(Nc2ccc(OC)c3ccccc23)cc1	Non-toxic

tested on: not listed separately; assay: Ratio of drug level from brain to plasma in mouse at 25 mg/kg, sc; type: ADME, organism-based; design: dose 25 mg/kg, route subcutaneous; conditions: read-out: BPR
Method in brief: (§1)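 Mice received 25 mg/kg sc in ethanol/PEG-400/saline (10:40:50). Trunk blood and brain were collected at 0–240 min. Plasma and brain homogenate were solid-phase extracted and quantified by RP-HPLC (UV 224 nm, internal standard), n = 3. Cmax and tmax were read directly from the data; brain and plasma AUCt were calculated by the linear trapezoidal rule to give the brain/plasma ratio.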

Kp	SMILES
2	COc1ccc(Nc2ccc(OC)c3ccccc23)cc1

tested on: not listed separately; assay: Inhibition of amyloid beta (1 to 42) aggregation after 24 hrs by Thioflavin-T fluorescence assay; conditions: not given
Method in brief: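 Nonaggregate Aβ1-42 (44 μM working solution) was then added, and plates were agitated at 37 °C for 24 h. Read-out used 10 μM ThT in Na2HPO4 pH 6.5 (ex 450/em 486 nm), in triplicate; IC50 came from % residual aggregate dose-response.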

IC50	SMILES
ND(Insoluble)	COC(=O)c1ccc(Nc2ccc(OC)c3ccccc23)cc1
ND(Insoluble)	COC(=O)c1ccc(Nc2ccc3ccccc3c2O)cc1
ND(Unstable)	OCc1ccc(Nc2ccc(O)c3ccccc23)cc1

Continued, compound first:

SMILES	IC50
Oc1ccc2ccccc2c1Nc1c(O)ccc2ccccc12	ND(Unstable)
COc1ccc(Sc2ccc(OC)c3ccccc23)cc1	ND(Insoluble)
COc1ccc(S(=O)(=O)c2ccc(OC)c3ccccc23)cc1	ND(Insoluble)
COc1ccc(Nc2ccccc2)c2ccccc12	ND(Insoluble)

same assay, conditions: read-out: IC50

IC50 [µM]	SMILES
5.6	COc1ccc(Nc2ccc(OC)c3ccccc23)cc1
14.1	O=C(O)c1ccccc1Nc1c(O)ccc2ccccc12
2.4	Oc1c(Nc2ccccc2)ccc2ccccc12
2.6	O=C(O)c1ccc(Nc2ccc3ccccc3c2O)cc1
33.6	COc1c(Nc2ccccc2)ccc2ccccc12
> 20	COc1c(Nc2ccc(C(=O)O)cc2)ccc2ccccc12
> 20	COC(=O)c1ccc(Nc2ccc3ccccc3c2OC)cc1
> 5	COc1c(Nc2ccc(I)cc2)ccc2ccccc12
> 100	O=C(O)c1ccc(Nc2cccc3ccccc23)cc1
> 20	COC(=O)c1ccc(Nc2cccc3ccccc23)cc1
> 30	Fc1ccc(Nc2ccc(F)c3ccccc23)cc1
2.7	COc1ccc(Nc2ccc([N+](=O)[O-])c3ccccc23)cc1
5.4	Oc1ccc(Nc2ccccc2)c2ccccc12
57.4	O=C(O)c1ccc(Nc2ccc(O)c3ccccc23)cc1
5.1	COC(=O)c1ccc(Nc2ccc(O)c3ccccc23)cc1
1	Oc1ccc(Nc2ccc(O)c3ccccc23)cc1
46.1	O=C(O)c1cc(Nc2ccc(O)c3ccccc23)ccc1O
> 60	COc1ccc(Nc2ccc(C(=O)O)cc2)c2ccccc12
2	O=C(O)c1ccccc1Nc1ccc(CCc2ccc(Cl)c(Cl)c2)cc1

The remaining lines, values behind:

SMILES	IC50 [µM]
COc1ccccc1Nc1ccc(OC)c2ccccc12	> 5
COc1ccc(I)cc1Nc1ccc(OC)c2ccccc12	> 5
COc1ccc(Nc2ccc(OC)c3ccccc23)cc1C(=O)O	> 80
COC(=O)c1ccccc1Nc1c(O)ccc2ccccc12	> 20
COC(=O)c1ccccc1Nc1c(OC)ccc2ccccc12	> 5
COc1ccc2ccccc2c1Nc1c(OC)ccc2ccccc12	5.7
Oc1ccc(Sc2ccc(O)c3ccccc23)cc1	10.9
O=S(=O)(c1ccc(O)cc1)c1ccc(O)c2ccccc12	> 100
O=C1c2ccccc2C(=O)c2c(O)c(O)cc(Nc3ccc(S(=O)(=O)O)cc3)c21	1.1
CSc1ccc(Nc2ccc(F)c3ccccc23)cc1	> 5
CSc1ccc(Nc2ccc(N(C)C)c3ccccc23)cc1	2.2
O=C(O)c1ccccc1Nc1ccc(CCCc2ccc(Cl)c(Cl)c2)cc1	1
O=C(O)c1c(Nc2ccc(CCc3ccc(Cl)c(Cl)c3)cc2)cccc1C(F)(F)F	0.1
O=C(O)c1cc2ccccc2c(Cc2c(O)c(C(=O)O)cc3ccccc23)c1O [PAMOIC ACID]	38.2

tested on: not listed separately; assay: Tmax in mouse brain at 25 mg/kg, sc; type: ADME, organism-based; design: dose 25 mg/kg, route subcutaneous; conditions: not given; method in brief: as §1

Tmax [h]	SMILES
1	COc1ccc(Nc2ccc(OC)c3ccccc23)cc1

tested on: not listed separately; assay: Cmax in mouse brain at 25 mg/kg, sc; type: ADME, organism-based; design: dose 25 mg/kg, route subcutaneous; conditions: not given; method in brief: as §1

Cmax [ng/mL]	SMILES
410	COc1ccc(Nc2ccc(OC)c3ccccc23)cc1
